In ChEMBL document CHEMBL1133651, “Thiazoloindans and thiazolobenzopyrans: a novel class of orally active central dopamine (partial) agonists” (J Med Chem, 2000):
pEC50, pIC50, pKi: −log10 of the molar value. Calls of active or inactive are those of the source. The calls are words filed in the database; no cut-off is given here.

Tests used:
D(3) dopamine receptor [1] = target: T1, D(3) dopamine receptor (Rattus norvegicus, UniProt P19020); experiment: Effective concentration was determined as thymidine uptake in CHO-L6 cells transfected with the rat Dopamine receptor D3 by mitogenesis assay (intrinsic activity)
T1 sequence (P19020 whole entry): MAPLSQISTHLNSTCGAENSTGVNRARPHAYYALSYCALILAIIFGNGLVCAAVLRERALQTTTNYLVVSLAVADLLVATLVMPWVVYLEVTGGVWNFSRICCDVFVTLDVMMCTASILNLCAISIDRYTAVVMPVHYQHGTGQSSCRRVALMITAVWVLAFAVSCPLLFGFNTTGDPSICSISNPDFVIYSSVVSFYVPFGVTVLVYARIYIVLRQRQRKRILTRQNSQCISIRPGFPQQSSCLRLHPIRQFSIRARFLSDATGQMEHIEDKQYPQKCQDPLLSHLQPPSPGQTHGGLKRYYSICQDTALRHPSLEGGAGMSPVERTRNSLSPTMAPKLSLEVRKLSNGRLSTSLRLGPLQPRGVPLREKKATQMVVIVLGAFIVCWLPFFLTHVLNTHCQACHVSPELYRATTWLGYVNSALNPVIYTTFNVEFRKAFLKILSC

[2] = target: D(3) dopamine receptor (Rattus norvegicus) (UniProt P19020); conditions: CHO-L6
Chain of D(3) dopamine receptor (Rattus norvegicus) (P19020 whole entry): as above

[3] = target: D(2) dopamine receptor (Rattus norvegicus) (UniProt P61169); experiment: Inhibition of quinpirole (30 nM)-stimulated [3H]thymidine uptake in CHO-L6 cells transfected with the rat Dopamine receptor D2L;compound is active showing test concentration ranging from 0.1 nM - 1 uM; assay type: functional, cell-based
Chain of D(2) dopamine receptor (Rattus norvegicus) (P61169 whole entry): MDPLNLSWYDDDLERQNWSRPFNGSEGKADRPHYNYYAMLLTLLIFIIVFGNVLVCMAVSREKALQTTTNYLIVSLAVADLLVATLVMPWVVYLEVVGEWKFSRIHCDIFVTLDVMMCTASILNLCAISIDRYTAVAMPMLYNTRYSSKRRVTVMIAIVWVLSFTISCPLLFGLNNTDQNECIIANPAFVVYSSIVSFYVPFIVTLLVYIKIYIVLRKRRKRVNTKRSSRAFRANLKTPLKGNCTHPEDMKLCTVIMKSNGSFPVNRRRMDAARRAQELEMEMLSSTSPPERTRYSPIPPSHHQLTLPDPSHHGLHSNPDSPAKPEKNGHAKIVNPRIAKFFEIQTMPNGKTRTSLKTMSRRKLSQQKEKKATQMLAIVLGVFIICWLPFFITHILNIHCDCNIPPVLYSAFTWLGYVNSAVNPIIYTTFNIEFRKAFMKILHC

[4] = Inhibitory concentration of lipid peroxidation (LPO).; assay type: functional
[5] = target: D(2) dopamine receptor (Rattus norvegicus) (UniProt P61169); experiment: compound was tested for intrinsic activity for thymidine uptake in CHO-L6 cells transfected with rat Dopamine receptor D2L; assay type: functional, cell-based
Outline: (§1)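 Mitogenesis assay for agonism: [³H]thymidine uptake measured in CHO-L6 cells transfected with rat D2L receptor. Intrinsic activity expressed relative to quinpirole, taken as full agonist (IA 100%). Means of three determinations.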

D(2) dopamine receptor [6] = target: T2, D(2) dopamine receptor (Rattus norvegicus, UniProt P61169); experiment: Effective concentration was determined as thymidine uptake in CHO-L6 cells transfected with the rat Dopamine receptor D2L by mitogenesis assay (intrinsic activity); assay type: functional, cell-based; outline: as §1
T2 sequence (P61169 whole entry): as above

D(2) dopamine receptor [7] = target: T3, D(2) dopamine receptor (Homo sapiens, UniProt P14416); experiment: in vitro binding affinity was determined on human Dopamine receptor D2L expressed in chinese hamster ovary(CHO) K-1 cells using [3H]NPA as radioligand.; assay type: cell-based, CHO-K1
T3 sequence (P14416 whole entry): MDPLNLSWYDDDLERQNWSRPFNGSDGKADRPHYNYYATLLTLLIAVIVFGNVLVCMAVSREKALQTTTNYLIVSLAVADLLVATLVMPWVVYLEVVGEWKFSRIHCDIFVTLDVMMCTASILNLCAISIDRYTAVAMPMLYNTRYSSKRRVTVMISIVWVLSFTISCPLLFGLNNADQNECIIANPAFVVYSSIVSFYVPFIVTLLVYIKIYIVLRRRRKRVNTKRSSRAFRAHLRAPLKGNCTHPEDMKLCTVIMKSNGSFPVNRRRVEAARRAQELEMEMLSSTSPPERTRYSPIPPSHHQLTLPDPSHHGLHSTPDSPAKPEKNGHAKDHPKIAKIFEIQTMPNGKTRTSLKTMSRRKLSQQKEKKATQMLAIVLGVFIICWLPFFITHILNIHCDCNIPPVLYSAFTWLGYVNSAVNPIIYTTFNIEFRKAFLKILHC
Outline: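 Displacement of agonist radioligand [³H]NPA from human D2L receptors expressed in CHO K-1 cells. Ki is the mean of three separate experiments, with results varying by no more than 25%.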

[8] = Log d of compound was determined; assay type: physicochemical; conditions: octanol/water
D(4) dopamine receptor = target: T4, D(4) dopamine receptor (Homo sapiens, UniProt P21917); experiment: in vitro binding affinity was determined on human Dopamine receptor D4 expressed in chinese hamster ovary(CHO) K-1 cells using [3H]spiperone as radioligand.; assay type: cell-based, CHO-K1
T4 sequence (P21917 whole entry): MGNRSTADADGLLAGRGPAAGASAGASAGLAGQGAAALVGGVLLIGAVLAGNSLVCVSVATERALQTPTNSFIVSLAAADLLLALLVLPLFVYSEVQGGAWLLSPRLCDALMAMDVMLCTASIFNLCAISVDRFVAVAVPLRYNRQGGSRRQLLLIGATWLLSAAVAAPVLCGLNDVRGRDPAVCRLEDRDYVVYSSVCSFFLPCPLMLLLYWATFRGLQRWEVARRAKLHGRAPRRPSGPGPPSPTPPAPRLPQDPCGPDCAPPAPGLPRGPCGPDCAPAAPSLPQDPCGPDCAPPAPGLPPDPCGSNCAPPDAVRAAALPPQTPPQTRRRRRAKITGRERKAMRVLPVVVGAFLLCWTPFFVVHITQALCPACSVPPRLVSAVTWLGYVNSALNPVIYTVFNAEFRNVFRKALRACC
Outline: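 Displacement of [³H]spiperone from human D4.2 receptors expressed in CHO K-1 cells; Ki values are means of three separate experiments, which varied by no more than 25%.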

D(3) dopamine receptor [9] = target: D(3) dopamine receptor (Homo sapiens, UniProt P35462); experiment: in vitro binding affinity was determined on human Dopamine receptor D3 expressed in chinese hamster ovary(CHO) K-1 cells using [3H]spiperone as radioligand.; assay type: cell-based, CHO-K1
Chain of D(3) dopamine receptor (Homo sapiens, UniProt P35462) (P35462 whole entry): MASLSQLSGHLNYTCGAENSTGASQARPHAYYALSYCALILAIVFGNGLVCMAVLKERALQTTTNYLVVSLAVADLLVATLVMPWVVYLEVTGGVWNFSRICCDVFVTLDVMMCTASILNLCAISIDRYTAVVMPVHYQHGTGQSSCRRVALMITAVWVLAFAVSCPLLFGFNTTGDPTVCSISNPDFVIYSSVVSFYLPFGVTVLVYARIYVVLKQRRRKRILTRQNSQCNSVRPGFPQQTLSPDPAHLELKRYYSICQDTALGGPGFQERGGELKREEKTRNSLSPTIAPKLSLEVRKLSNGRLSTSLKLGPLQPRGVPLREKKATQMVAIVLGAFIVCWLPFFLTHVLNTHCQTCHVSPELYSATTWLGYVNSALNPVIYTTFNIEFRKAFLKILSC

D(3) dopamine receptor [10] = target: T1, D(3) dopamine receptor; experiment: Effective concentration was determined as thymidine uptake in CHO-L6 cells transfected with the rat Dopamine receptor D3 by mitogenesis assay; assay type: functional, cell-based
D(2) dopamine receptor [11] = target: T3, D(2) dopamine receptor; experiment: in vitro binding affinity was determined on human Dopamine receptor D2L expressed in chinese hamster ovary(CHO) K-1 cells using [3H]spiperone as radioligand.; assay type: cell-based, CHO-K1
Outline: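 Antagonist binding: displacement of [³H]spiperone from human DA D2L, D3 or D4.2 receptors expressed in CHO K-1 cells; Ki as mean of three separate experiments, varying by no more than 25%; high- and low-affinity Ki reported separately where applicable.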

D(2) dopamine receptor [12] = target: T2, D(2) dopamine receptor; experiment: Effective concentration was determined as thymidine uptake in CHO-L6 cells transfected with the rat Dopamine receptor D2L by mitogenesis assay; assay type: functional, cell-based
Outline: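 Agonism read as [³H]thymidine uptake (mitogenesis) in CHO-L6 cells transfected with rat DA D2L receptor; intrinsic activity expressed relative to quinpirole (full agonist, IA 100%); test concentrations 0.1 nM to 1 µM; means of three determinations ± SEM.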

[13] = target: D(2) dopamine receptor (Rattus norvegicus) (UniProt P61169); experiment: Inhibition of quinpirole (30 nM)-stimulated [3H]thymidine uptake in CHO-L6 cells transfected with the rat Dopamine receptor D2L; compound is active showing test concentration ranging from 0.1 nM - 1 uM; assay type: functional, cell-based
D(2) dopamine receptor [14] = target: T3, D(2) dopamine receptor; experiment: in vitro binding affinity was determined on human Dopamine receptor D2L expressed in chinese hamster ovary(CHO) K-1 cells using [3H]-0437 as radioligand.; assay type: cell-based, CHO-K1
Outline: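 Human DA D2L receptor expressed in CHO K-1 cells; agonist radioligand displacement ([³H]N-0437 or [³H]NPA); Ki as mean of three separate experiments, varying by no more than 25%.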

[15] = target: D(2) dopamine receptor (Rattus norvegicus) (UniProt P61169); experiment: Inhibition of quinpirole (30 nM)-stimulated [3H]thymidine uptake in CHO-L6 cells transfected with the rat Dopamine receptor D2L; NA is not active; assay type: functional, cell-based
[16] = target: D(3) dopamine receptor (Rattus norvegicus) (UniProt P19020); conditions: CHO-L6; remark: listed apart in the source

Row | SMILES | pEC50 (D(3) dopamine receptor [1]) | Inhibitory activity [2] | Inhibitory activity [3] | pIC50 [4] | Intrinsic activity [5] | pEC50 (D(2) dopamine receptor [6]) | pKi (D(2) dopamine receptor [7]) | logD [8] | pKi (D(4) dopamine receptor) | pKi (D(3) dopamine receptor [9]) | pEC50 (D(3) dopamine receptor [10]) | pKi (D(2) dopamine receptor [11]) | pEC50 (D(2) dopamine receptor [12]) | Inhibitory activity [13] | pKi (D(2) dopamine receptor [14]) | NA [15] | pIC50 (D(4) dopamine receptor) | Inhibitory activity [16]
1 | CCCN(CCC)C1Cc2cc3nc(N)sc3cc2C1 (centres undefined) | < 6.00 | Active | Active | 4.22 | 28% | 8.24 | 7.57 | 1.66 | 6.57 | 8.85 | – | – | – | – | – | – | – | –
2 | CCCN[C@H]1CCc2nc(N)sc2C1 [PRAMIPEXOLE] | – | – | – | – | 90% | – | – | – | – | – | 9.68 | – | – | – | – | – | – | –
3 | CCCN(CCC)C1COc2ccc3nc(N)sc3c2C1 (centres undefined) | – | Active | – | 4.30 | 7% | – | – | – | – | 6.29 | < 6.00 | 5.23 | 6.83 | Active | 7.33 | – | – | –
4 | CCCNC1Cc2cc3nc(N)sc3cc2C1 (centres undefined) | – | – | – | < 4.00 | – | – | 5.87 | 0.19 | < 5.48 | < 5.00 | – | – | – | – | – | – | – | –
5 | CCCN(CCC)C1COc2c(ccc3sc(N)nc23)C1 (centres undefined) | – | – | – | 5.30 | – | – | – | – | – | 5.85 | – | 5.45 | – | – | 6.27 | – | – | –
6 | CCCN(CCC)C1Cc2ccc3nc(N)sc3c2C1 (centres undefined) | < 6.00 | – | – | 4.52 | 71% | 7.73 | 6.30 | – | – | 7.96 | – | – | – | – | – | inactive | < 5.00 | Active
